Source: ChEMBL document CHEMBL3407428, “Synthesis, in vitro and in vivo antitumor activity of scopoletin-cinnamic acid hybrids” (Eur J Med Chem, 2015)
pIC50: −log10 of the molar value. Activity calls are given as the source filed them. The rule behind the calls is not given here.

Experiments:
[1] = Cytotoxicity against human HCT116 cells assessed as growth inhibition at 10^-5 M after 72 hrs by MTT assay relative to control; type: functional; settings: HCT-116, 72 h, read-out: GI
[2] = test system: A549; experiment: Cytotoxicity against human A549 cells assessed as growth inhibition at 10^-5 M after 72 hrs by MTT assay relative to control; type: functional; settings: A549, 72 h, read-out: GI
[3] = test system: MCF7; experiment: Cytotoxicity against human MCF7 cells assessed as growth inhibition at 10^-5 M after 72 hrs by MTT assay relative to control; type: functional; settings: MCF7, 72 h, read-out: GI
[4] = test system: HeLa; experiment: Cytotoxicity against human HeLa cells assessed as growth inhibition at 10^-5 M after 72 hrs by MTT assay relative to control; type: functional; settings: read-out: GI
[5] = test system: MDA-MB-231; experiment: Cytotoxicity against human MDA-MB-231 cells assessed as growth inhibition at 10^-5 M after 72 hrs by MTT assay relative to control; type: functional; settings: MDA-MB-231, 72 h, read-out: GI
[6] = test system: A549; experiment: Cell cycle arrest in human A549 cells assessed as accumulation at S phase at 0.01 uM after 24 hrs by propidium iodide staining-based flow cytometric analysis relative to control; type: functional
Method in brief: (§1)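 A549 cells (3 × 10^5 per well) were seeded overnight, then treated at 0, 0.01, 0.1 or 1 µM for 24 h. Cells were harvested, washed in cold PBS and fixed in cold 70% ethanol for at least 24 h. They were then RNase A-treated and stained with propidium iodide (50 µg/mL) at room temperature. DNA content was analysed by FACSCalibur flow cytometry.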

[7] = test system: Lewis lung carcinoma cell line; experiment: Antitumor activity against mouse LLC cells allografted in C57BL/6 mouse assessed as tumor growth inhibition at 2.5 mg/kg, ip administered for 14 days measured on day 15 relative to control; type: functional; settings: route intraperitoneal, read-out: TGI
Method in brief: (§2)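 Female C57BL/6 mice (18–22 g) given 3 × 10^6 Lewis lung cancer cells subcutaneously in the right flank; dosing began 7 to 21 days after inoculation. Mice were randomized into groups of 10. Treatment was intraperitoneal daily for 14 days at 2.5, 5 or 10 mg/kg, with a saline control group. Tumors were excised and weighed when the mice were killed after 14 days.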

[8] = test system: Lewis lung carcinoma cell line; experiment: Antitumor activity against mouse LLC cells allografted in C57BL/6 mouse assessed as tumor growth inhibition at 10 mg/kg, ip administered for 14 days measured on day 15 relative to control; type: functional; settings: route intraperitoneal, read-out: TGI; method in brief: as §2
[9] = test system: A549; experiment: Induction of apoptosis in human A549 cells assessed as early apoptotic cells at 1 uM after 24 hrs by Annexin V and propidium iodide staining-based flow cytometric analysis (reference value: 8.2%); type: functional
[10] = test system: A549; experiment: Cell cycle arrest in human A549 cells assessed as accumulation at S phase at 1 uM after 24 hrs by propidium iodide staining-based flow cytometric analysis relative to control; type: functional; method in brief: as §1
[11] = test system: A549; experiment: Cell cycle arrest in human A549 cells assessed as accumulation at G2/M phase at 0.01 to 1 uM after 24 hrs by propidium iodide staining-based flow cytometric analysis; type: functional; method in brief: as §1
[12] = test system: A549; experiment: Cell cycle arrest in human A549 cells assessed as accumulation at S phase at 0.1 uM after 24 hrs by propidium iodide staining-based flow cytometric analysis relative to control; type: functional; method in brief: as §1
[13] = test system: A549; experiment: Cell cycle arrest in human A549 cells assessed as accumulation at G0/G1 phase at 0.01 to 1 uM after 24 hrs by propidium iodide staining-based flow cytometric analysis; type: functional; settings: in the assay text read “S phase” for “G0/G1 phase”; method in brief: as §1
[14] = test system: MDA-MB-231; experiment: Cytotoxicity against human MDA-MB-231 cells assessed as growth inhibition after 72 hrs by MTT assay; type: functional, cell-based; settings: MDA-MB-231, 72 h
Method in brief: (§3)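 MTT viability assay. Cells were seeded at 5000 per well, incubated overnight, then exposed to compound at a range of concentrations for 72 h. MTT was added from a 5 mg/mL stock for 4 h, and absorbance was read at 570 nm. IC50 (50% viability inhibition) was calculated by the logit method. Each concentration was run at least three times.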

[15] = test system: A549; experiment: Induction of apoptosis in human A549 cells assessed as dead cells at 0.1 uM after 24 hrs by Annexin V and propidium iodide staining-based flow cytometric analysis (reference value: 1.4%); type: functional
[16] = test system: A549; experiment: Induction of apoptosis in human A549 cells assessed as dead cells at 1 uM after 24 hrs by Annexin V and propidium iodide staining-based flow cytometric analysis (reference value: 1.4%); type: functional
[17] = test system: Mus musculus; experiment: Toxicity in C57BL/6 mouse allografted with mouse LLC cells assessed as change in body weight at 2.5 to 10 mg/kg, ip administered for 14 days measured during compound dosing; type: organism-based; set-up: dose 2.5-10 mg/kg, route intraperitoneal; settings: in vivo, 336 h
Method in brief: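 LLC-bearing female C57BL/6 mice (18–22 g; 3 × 10^6 cells s.c., right flank) were randomized into groups of 10 and dosed i.p. daily for 14 days, with a saline control. Body weight was recorded every day from the first treatment.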

[18] = test system: Lewis lung carcinoma cell line; experiment: Antitumor activity against mouse LLC cells allografted in ip dosed C57BL/6 mouse assessed as tumor growth inhibition administered for 14 days measured on day 15; type: functional, organism-based; method in brief: as §2
[19] = test system: A549; experiment: Induction of apoptosis in human A549 cells assessed as early apoptotic cells at 0.01 uM after 24 hrs by Annexin V and propidium iodide staining-based flow cytometric analysis (reference value: 8.2%); type: functional
[20] = test system: A549; experiment: Induction of apoptosis in human A549 cells assessed as late apoptotic cells at 0.1 uM after 24 hrs by Annexin V and propidium iodide staining-based flow cytometric analysis (reference value: 7.4%); type: functional
[21] = test system: A549; experiment: Induction of apoptosis in human A549 cells assessed as late apoptotic cells at 1 uM after 24 hrs by Annexin V and propidium iodide staining-based flow cytometric analysis (reference value: 7.4%); type: functional
[22] = test system: A549; experiment: Induction of apoptosis in human A549 cells assessed as early apoptotic cells at 0.1 uM after 24 hrs by Annexin V and propidium iodide staining-based flow cytometric analysis (reference value: 8.2%); type: functional
[23] = test system: A549; experiment: Induction of apoptosis in human A549 cells assessed as late apoptotic cells at 0.01 uM after 24 hrs by Annexin V and propidium iodide staining-based flow cytometric analysis (reference value: 7.4%); type: functional
[24] = test system: A549; experiment: Induction of apoptosis in human A549 cells assessed as dead cells at 0.01 uM after 24 hrs by Annexin V and propidium iodide staining-based flow cytometric analysis (reference value: 1.4%); type: functional
[25] = Cytotoxicity against human HCT116 cells assessed as growth inhibition after 72 hrs by MTT assay; type: functional, cell-based; settings: HCT-116, 72 h; method in brief: as §3
[26] = test system: Lewis lung carcinoma cell line; experiment: Antitumor activity against mouse LLC cells allografted in C57BL/6 mouse assessed as tumor growth inhibition at 5 mg/kg, ip administered for 14 days measured on day 15 relative to control; type: functional; settings: route intraperitoneal, read-out: TGI; method in brief: as §2
[27] = test system: A549; experiment: Induction of apoptosis in human A549 cells assessed as viable cells at 0.01 uM after 24 hrs by Annexin V and propidium iodide staining-based flow cytometric analysis (reference value: 83%); type: functional; settings: A549, 24 h, read-out: Activity
[28] = test system: A549; experiment: Induction of apoptosis in human A549 cells assessed as viable cells at 1 uM after 24 hrs by Annexin V and propidium iodide staining-based flow cytometric analysis (reference value: 83%); type: functional; settings: A549, 24 h, read-out: Activity
[29] = test system: A549; experiment: Induction of apoptosis in human A549 cells assessed as viable cells at 0.1 uM after 24 hrs by Annexin V and propidium iodide staining-based flow cytometric analysis (reference value: 83%); type: functional; settings: A549, 24 h, read-out: Activity
[30] = test system: A549; experiment: Cytotoxicity against human A549 cells assessed as growth inhibition after 72 hrs by MTT assay; type: functional, cell-based; settings: A549, 72 h; method in brief: as §3

Work on COc1cc2cc(NC(=O)/C=C/c3ccc(C#N)cc3)c(=O)oc2cc1O yielded an inhibition of growth at 10 µM [1] of 14.1%, an inhibition of growth at 10 µM [2] of 36.9% and an inhibition of growth at 10 µM [3] of 27.3%. For the same compound, the inhibition of growth at 10 µM [4] was 27.1% and the inhibition of growth at 10 µM [5] was 13.1%.
With COc1cc(CCC(=O)Oc2cc3oc(=O)ccc3cc2OC)ccc1O the inhibition of growth at 10 µM [1] was 16.1%, the inhibition of growth at 10 µM [2] was 6.16% and the inhibition of growth at 10 µM [3] was 8.55%. For the same compound, the inhibition of growth at 10 µM [4] was 15.4% and the inhibition of growth at 10 µM [5] was 9.73%.
In the case of COc1cc2cc(NC(=O)/C=C/c3ccc(C(F)(F)F)cc3)c(=O)oc2cc1O, the inhibition of growth at 10 µM [1] was 17%, the inhibition of growth at 10 µM [2] was 26.4% and the inhibition of growth at 10 µM [3] was 12.6%. For the same compound, the inhibition of growth at 10 µM [4] was 19% and the inhibition of growth at 10 µM [5] was 24.6%.
Work on COc1cc2ccc(=O)oc2cc1OC(=O)/C=C/c1cc(OC)c(OC)c(OC)c1 yielded an inhibition of growth at 10 µM [1] of 18.9%, an inhibition of growth at 10 µM [2] of 20.6% and an inhibition of growth at 10 µM [3] of 18%. The inhibition of growth at 10 µM [4] was 0.93% and the inhibition of growth at 10 µM [5] was 11.8%.
COc1cc2cc(NC(=O)/C=C/c3ccc(Cl)cc3)c(=O)oc2cc1O gave an Activity [6] of 9.2%, an inhibition of growth at 10 µM [1] of 64.3% and an inhibition of growth at 10 µM [2] of 87.9%. For the same compound, the inhibition in vivo at 2.5 mg/kg [7] was 18.1%, the inhibition of growth at 10 µM [3] was 70.1% and the inhibition in vivo at 10 mg/kg [8] was 49.5%. The Activity [9] was 24.3%, the Activity [10] was 19.3% and the Activity [11] was “inactive”. For the same compound, the Activity [12] was 19.6%, the Activity [13] was “Active” and the pIC50 [14] was 6.64. For the same compound, the Activity [15] was 2.4%, the Activity [16] was 1.8% and the Activity [17] was “Non-toxic”. The TGI [18] was “Dose-dependent effect”, the Activity [19] was 5.7% and the Activity [20] was 3.6%. The Activity [21] was 7.3%, the Activity [22] was 8.3% and the Activity [23] was 3.7%. For the same compound, the Activity [24] was 4.3%, the inhibition of growth at 10 µM [4] was 86.2% and the pIC50 [25] was 6.16. The inhibition in vivo at 5 mg/kg [26] was 33.6%, the viability at 0.01 µM [27] was 86.4% and the viability at 1 µM [28] was 66.5%. The viability at 0.1 µM [29] was 85.7%, the inhibition of growth at 10 µM [5] was 70.8% and the pIC50 [30] was 6.60.
